B1: Osa-1-4 twister ribozyme (parent)
chain: CCGCCUAACACUGCCAAUGCCGGUCCCAAGCCCGGAUAAAAGUGGAGGGGGCGG

Variants of: B1
Test: self-cleavage, relative activity (ratio to wild type); higher = more cleavage; co-transcriptional
Procedure, shortened: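 For each read, cleavage status was taken from whether upstream sequence was present. The reads came from an Oryza sativa twister ribozyme of 54 nucleotides, whose DNA template was synthesised with 97 % wild-type base and 1 % of each other base at the 48 positions downstream of the cleavage site. The template was transcribed in vitro at 37 °C for 2 h with co-transcriptional self-cleavage, and the RNA was reverse-transcribed using a template-switching oligonucleotide, PCR-amplified and deep-sequenced. Relative activity is the fraction cleaved normalised to wild type.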

First: C21A G48C
Second: C21A G48U
The self-cleavage of the first is higher: 0.07 for the first, 0.05 for the second.

Compared with C21A G48A, C20U C25A is higher in self-cleavage: 0.06 for the first, 0.17 for the second.

First: C20U C25G
Second: C20U C25U
The self-cleavage of the first is lower: 0.15 for the first, 0.9 for the second.

Compared with C20A G49A, C20A G49C is lower in self-cleavage: 0.2 for the first, 0.06 for the second.

First: C20A G49U
Second: C21G C27A
The self-cleavage of the first is higher: 0.16 for the first, 0.04 for the second.

Going from C21G C27G to C20A U12G, the self-cleavage rises from 0.03 to 0.71.

Going from C20A U12A to C20A U12C, the self-cleavage falls from 0.82 to 0.57.

First: C21A U18C
Second: C21A U18G
The self-cleavage of the first is higher: 0.82 for the first, 0.6 for the second.

Compared with C21A U18A, C20A G42U is lower in self-cleavage: 0.83 for the first, 0.07 for the second.

Compared with C20G C21U, C20G C21G is lower in self-cleavage: 0.29 for the first, 0.24 for the second.

Going from C20G C21A to C20G G34C, the self-cleavage falls from 0.46 to 0.08.

First: C20G G34U
Second: C20G G34A
The self-cleavage of the first is lower: 0.06 for the first, 0.08 for the second.

Compared with C20U G34U, C20U G34A is higher in self-cleavage: 0.82 for the first, 0.95 for the second.

First: C20U G34C
Second: C21A G42U
The self-cleavage of the first is higher: 0.31 for the first, 0.05 for the second.

First: C21A G42A
Second: C21A G42C
The self-cleavage of the first is higher: 0.1 for the first, 0.07 for the second.

Going from C21A to C21G, the self-cleavage falls from 0.93 to 0.08.

C20G C9U and C20G C9A are the same in self-cleavage: 0.05 for the first, 0.05 for the second.

First: C20G C9G
Second: C20G G44C
The self-cleavage of the first is higher: 0.1 for the first, 0.06 for the second.

First: C20G G44A
Second: C20G G44U
The self-cleavage of the first is higher: 0.08 for the first, 0.07 for the second.

Going from C20U C33U to C20U C33A, the self-cleavage falls from 0.77 to 0.11.

Compared with C20U C33G, C20U G13U is lower in self-cleavage: 0.07 for the first, 0.04 for the second.

First: C20U G13C
Second: C20U G13A
The self-cleavage of the first is lower: 0.02 for the first, 0.15 for the second.

Going from C20U G42A to C20U G42U, the self-cleavage falls from 0.62 to 0.1.

Compared with C20U G42C, C20U G23U is lower in self-cleavage: 0.22 for the first, 0.13 for the second.

First: C20U G23A
Second: C20U G23C
The self-cleavage of the first is higher: 0.27 for the first, 0.05 for the second.

Compared with C20U G49C, C20U G49A is higher in self-cleavage: 0.11 for the first, 0.16 for the second.

First: C20U G49U
Second: C20U G50U
The self-cleavage of the first is lower: 0.13 for the first, 0.95 for the second.

Going from C20U G50A to C20U G50C, the self-cleavage falls from 0.92 to 0.87.

First: C21G C25G
Second: C21G C25A
The self-cleavage of the first is lower: 0.03 for the first, 0.04 for the second.

Going from C21G C25U to C20U G44C, the self-cleavage rises from 0.05 to 0.88.

C20U G44A and C20U G44U are the same in self-cleavage: 0.87 for the first, 0.87 for the second.

Compared with C21A G35U, C21A G35A is higher in self-cleavage: 0.44 for the first, 0.87 for the second.

Going from C21A G35C to C20U G51A, the self-cleavage rises from 0.06 to 0.85.

Going from C20U G51C to C20U G51U, the self-cleavage rises from 0.11 to 0.63.

First: C20G C33A
Second: C20G C33U
The self-cleavage of the first is lower: 0.04 for the first, 0.05 for the second.

Going from C20G C33G to C21A G19A, the self-cleavage rises from 0.05 to 0.4.

Going from C21A G19C to C21A G19U, the self-cleavage rises from 0.03 to 0.07.

Going from C20A G51A to C20A G51C, the self-cleavage falls from 0.78 to 0.28.

Going from C20A G51U to C20A G54A, the self-cleavage rises from 0.66 to 0.75.

First: C20A G54U
Second: C20A G54C
The self-cleavage of the first is lower: 0.76 for the first, 0.78 for the second.

Compared with C21A G34U, C21A G34A is lower in self-cleavage: 1.05 for the first, 0.91 for the second.

Going from C21A G34C to C21A G23C, the self-cleavage falls from 0.92 to 0.03.

Compared with C21A G23U, C21A G23A is higher in self-cleavage: 0.04 for the first, 0.07 for the second.

First: C20G C31A
Second: C20G C31G
The self-cleavage of the first is lower: 0.02 for the first, 0.09 for the second.

Going from C20G C31U to C20U G54U, the self-cleavage rises from 0.07 to 0.85.

First: C20U G54C
Second: C20U G54A
The self-cleavage of the first is higher: 0.84 for the first, 0.75 for the second.

Compared with C20G C27U, C20G C27A is lower in self-cleavage: 0.05 for the first, 0.04 for the second.

Compared with C20G C27G, C20U C27U is higher in self-cleavage: 0.05 for the first, 0.26 for the second.

Compared with C20U C27G, C20U C27A is higher in self-cleavage: 0.08 for the first, 0.23 for the second.

Going from C21G C26G to C21G C26U, the self-cleavage rises from 0.05 to 0.06.

Going from C21G C26A to C20G G50U, the self-cleavage rises from 0.02 to 0.09.

Compared with C20G G50C, C20G G50A is higher in self-cleavage: 0.06 for the first, 0.23 for the second.

First: C21A G49C
Second: C21A G49A
The self-cleavage of the first is lower: 0.05 for the first, 0.07 for the second.

First: C21A G49U
Second: C20U C32G
The self-cleavage of the first is lower: 0.06 for the first, 0.13 for the second.

First: C20U C32U
Second: C20U C32A
The self-cleavage of the first is higher: 0.15 for the first, 0.08 for the second.

Compared with C20G G30A, C20G G30U is lower in self-cleavage: 0.03 for the first, 0.02 for the second.

Compared with C20G G30C, C20U C26A is higher in self-cleavage: 0.03 for the first, 0.08 for the second.

First: C20U C26U
Second: C20U C26G
The self-cleavage of the first is higher: 0.92 for the first, 0.24 for the second.

First: C20G U43G
Second: C20G U43A
The self-cleavage of the first is higher: 0.09 for the first, 0.07 for the second.

First: C20G U43C
Second: C21A G22A
The self-cleavage of the first is lower: 0.07 for the first, 0.11 for the second.

First: C21A G22C
Second: C21A G22U
The self-cleavage of the first is lower: 0.07 for the first, 0.1 for the second.

First: C20U G35A
Second: C20U G35C
The self-cleavage of the first is higher: 1 for the first, 0.93 for the second.

Going from C20U G35U to C21A C33U, the self-cleavage falls from 1 to 0.07.

Going from C21A C33G to C21A C33A, the self-cleavage rises from 0.03 to 0.09.

First: C20A G50U
Second: C20A G50A
The self-cleavage of the first is higher: 0.82 for the first, 0.8 for the second.

First: C20A G50C
Second: C20A G48A
The self-cleavage of the first is higher: 0.78 for the first, 0.09 for the second.

Compared with C20A G48U, C20A G48C is lower in self-cleavage: 0.09 for the first, 0.07 for the second.

First: C21A C32G
Second: C21A C32A
The self-cleavage of the first is higher: 0.09 for the first, 0.08 for the second.

First: C21A C32U
Second: C21A G54A
The self-cleavage of the first is lower: 0.07 for the first, 0.29 for the second.

First: C21A G54C
Second: C21A G54U
The self-cleavage of the first is lower: 0.32 for the first, 0.59 for the second.

First: C21A C25G
Second: C21A C25A
The self-cleavage of the first is lower: 0.07 for the first, 0.08 for the second.

Going from C21A C25U to C20G G23C, the self-cleavage falls from 0.16 to 0.04.

Going from C20G G23U to C20G G23A, the self-cleavage rises from 0.04 to 0.06.

Compared with C20G C52G, C20G C52A is lower in self-cleavage: 0.11 for the first, 0.08 for the second.

Going from C20G C52U to C20G G42C, the self-cleavage falls from 0.17 to 0.04.

Going from C20G G42A to C20G G42U, the self-cleavage falls from 0.07 to 0.02.

Compared with C20U C31G, C20U C31A is lower in self-cleavage: 0.15 for the first, 0.05 for the second.

First: C20U C31U
Second: C20U C21A
The self-cleavage of the first is higher: 0.92 for the first, 0.87 for the second.

Going from C20U C21U to C20U C21G, the self-cleavage falls from 1.05 to 0.26.

First: C21A C26A
Second: C21A C26U
The self-cleavage of the first is lower: 0.05 for the first, 0.2 for the second.

Going from C21A C26G to C20G G13A, the self-cleavage falls from 0.09 to 0.03.

Compared with C20G G13C, C20G G13U is lower in self-cleavage: 0.02 for the first, 0.01 for the second.

Compared with C20U G53A, C20U G53C is lower in self-cleavage: 0.75 for the first, 0.09 for the second.

C20U G53U showed a self-cleavage of 0.38.
